CatS block = inhibitors of human cathepsin S, biochemical, compound mixtures | P25774 | recombinant cathepsin S, AMC dipeptide fluorescence, pooled mixtures | inhibition, %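 (tested at 5 µM per compound within 10-compound mixtures)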 | 0.06% of 62,000 active; in the data active = inhibition above about 32%, passing the limit was not always enough; inconclusive = no clear call, values can overlap the other calls;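 note: 0% = enzyme without compound and 100% = blank without enzyme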
CatL block = inhibitors of human cathepsin L, biochemical; 0.17% of 58,000 active; Procathepsin L (Homo sapiens), P07711; inhibition, %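 (tested at 10 µM)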; purified cathepsin L, fluorogenic substrate, fluorescence; in the data active = inhibition above about 45%;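 note: 0% = enzyme with no compound and 100% = no enzyme blank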
Target sequence (P07711 114-288 limits assumed): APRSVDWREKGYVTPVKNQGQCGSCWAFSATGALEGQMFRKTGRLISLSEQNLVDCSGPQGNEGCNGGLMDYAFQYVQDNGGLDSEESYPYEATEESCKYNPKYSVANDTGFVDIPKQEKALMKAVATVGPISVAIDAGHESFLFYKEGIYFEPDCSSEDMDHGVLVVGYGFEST
Target sequence (P07711 292-333 limits assumed): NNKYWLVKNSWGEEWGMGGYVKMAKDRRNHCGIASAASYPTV
AP ELISA ortho = alternative complement pathway inhibitors, primary screen, biochemical, ELISA, human serum, orthogonally pooled compounds; LPS-coated ELISA, C3 deposition; tested in compound mixtures; inhibition, % at 5 µM; 0.08% of 62,000 active; AID 1235, 2008;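 active = inhibition above 30% in each of the two pooled mixtures holding the compound, so the lower value exceeds 30%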;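 note: 0% = serum in Mg-EGTA without compound and 100% = EDTA serum blank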
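Test system: human serum complement alternative pathway, C3 deposition onto LPS / Medium: Mg2+-EGTA GVB++ buffer containing human serum at 1:15 dilution / Probe or stimulus: Plate-bound LPS / Times: 1 h at 37 °C / Signal: ELISA with HRP anti-human C3 antibody, TMB substrate, absorbance 450 nm / Measure: percent inhibition / Repeats: two pool placements per compound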
CatB mixtures = cathepsin B inhibitors from pooled compounds, primary screen, biochemical, compound mixtures, AMC fluorescence | Purified cathepsin B, AMC dipeptide fluorescence | inhibition, %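 (ten-compound pools at 5 µM per compound and 50 µM total)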 | 0.06% of 62,000 active | AID 488, 2006; in the data active = inhibition above about 22%, passing the limit was not always enough; inconclusive = no clear call, values can overlap the other calls;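 note: 0% = enzyme without compound and 100% = no enzyme blank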
CatB block = human cathepsin B inhibitors, primary screen, biochemical, fluorogenic substrate | P07858 | purified cathepsin B, fluorescence | inhibition, %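 (tested at 10 µM)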 | 0.1% of 63,000 active; in the data active = inhibition above about 21%;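 note: 0% = enzyme with no compound and 100% = no enzyme blank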
Hsp90 block = tumor Hsp90 inhibitors, primary screen, cell lysate, fluorescence polarization, NCI-N417 lysate. Cy3B-geldanamycin FP displacement. Heat shock protein HSP 90-alpha (Homo sapiens), P07900. inhibition, % at 30 µM. 0.35% of 64,000 active;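 active = inhibition above 50%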;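 note: 0% = tracer plus lysate wells and 100% = tracer alone without lysate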
* marks the source's active call; other numbers are inactive results; ? = inconclusive; nt = no result given; ! = not confirmed by another sample. In the library only some 0.69% were active in any assay of this set; here they are far more common.

SMILES	CatS block	CatL block	AP ELISA ortho	CatB mixtures	CatB block	Hsp90 block
C[Se]C[C@H](N)C(=O)O	nt	nt	nt	nt	nt	-1
CCOC(=O)c1c(N)n(Cc2ccco2)c2nc3ccccc3nc12	-8	-211	-4	-13	-8	30
Cc1ccc(NC(=O)CSc2nnc([C@@H](N)Cc3c[nH]c4ccccc34)o2)c(C)c1	2	93*	5	-3	6	-5
COc1cc2c(cc1OC)-c1c(OC)c(OC)cc3c1C(C2)N(C)CC3 (stereo unspecified)	?	14	-3	20	27*	91*
NC(Cc1cc(O)c(O)cc1O)C(=O)O (stereo unspecified)	nt	nt	nt	nt	nt	94*
C[C@H]1C2Cc3ccc(O)cc3C1(C)CCN2CC1CC1 (stereo partly specified)	nt	nt	nt	nt	nt	1
CC(C)[C@@]1(NC(=O)[C@@H]2C[C@@H]3c4cccc5[nH]cc(c45)C[C@H]3N(C)C2)O[C@@]2(O)[C@@H]3CCCN3C(=O)[C@H](Cc3ccccc3)N2C1=O	3	-10	3	4	-4	87*!
C=CCN1CC[C@]23c4c5ccc(O)c4O[C@@H]2/C(=N/N=C2\CC[C@@]4(O)C6Cc7ccc(O)c8c7[C@@]4(CCN6CC=C)[C@@H]2O8)CC[C@@]3(O)C1C5	nt	nt	nt	nt	nt	12
CCCCn1c(NC(=O)c2ccco2)c(C(=O)OCC)c2nc3ccccc3nc21	-7	-96	11	3	-6	72*
NC(=O)CI	nt	nt	nt	nt	nt	1
CCc1ccccc1NC(=O)CSc1nnc([C@@H](N)Cc2c[nH]c3ccccc23)o1	17	120*	7	6	0	-3
CCCN(CCC)[C@@H]1CCc2c(F)ccc(O)c2C1	nt	nt	nt	nt	nt	-1
COc1ccc2c(c1)C13CCCCC1C(C2)N(C)CC3 (stereo unspecified)	nt	nt	nt	nt	nt	-2
CCn1nc(-c2cccs2)nc2c(=O)n(C)c(=O)nc1-2	87*	81*	-5	86*	82*	98*
Cn1cccc1CNCCc1ccccc1F	3	54*	-2	1	-2	-11
N[C@H](CCCCCP(=O)(O)O)C(=O)O	nt	nt	nt	nt	nt	-2
NCC#Cc1ccccc1	nt	nt	nt	nt	nt	0
C[C@H]1CCCC(=O)CCC/C=C/c2cc(O)cc(O)c2C(=O)O1	-1	7	12	3	4	87*
CN(N=O)c1ccc(O)c(O)c1	nt	nt	nt	nt	nt	93*
CN1CC[C@@]2(C)c3cc(O)ccc3N(C)C12 (stereo partly specified)	nt	nt	nt	nt	nt	91*
COc1ccc2[nH]c(C[N+](C)(C)C)cc2c1	nt	nt	nt	nt	nt	-2
COc1ccc2[nH]cc(CCN3CCCC3)c2c1	nt	nt	nt	nt	nt	-10

Compound activity: PubChem, several laboratories
